For 27 variants, nonsense suppression results are on record in the RNAGym collection of RNA variant scans (doi:10.1101/gad.245936.114).

Sequences and labels used below:
B1: tRNA (parent)
chain: CUCUCGGUAGCCAAGUUGGUUUAAGGCGCAAGACUUUAAUUUAUCACUACGAAAUCUUGAGAUCGGGCGUUCGACUCGCCCCCGGGAGAUUUUUUCCUCGAGCAA

Variants at the floor of the assay were thinned out. A value given as a limit tells only on which side of the number the result lay.

Variants of B1 are the subject of the series. Briefly: nonsense suppression (GFP-seq) (ratio to wild type); higher = more function; SUP4oc tRNA, yeast GFP reporter sort-seq. The method in brief: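 Nonsense suppression (GFPSEQ) is the median GFP/RFP ratio of each sorting bin, weighted by the variant's estimated share of cells in that bin and expressed relative to the unmutated parent tRNA. Yeast strains carried genome-integrated variants of an ochre-suppressor tRNA from a library with ~3% random mutations, plus a galactose-driven GFP ochre reporter and RFP, and were grown in raffinose/galactose medium containing 80 mg/L adenine. Cells were sorted into GFP/RFP bins, each bin was Illumina-sequenced (phred ≥30), and variants were kept only with ≥100 reads and ≥30 cells.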
Turning to CUCUCGGUAGCCAAGUUGGUUUAAGGCGCAAGACUUUAAUUUAUCACUACGAAAUCUUGAGAUCGGGCGUUCGACUCGCCGCCGGGAAAUUUUUUCCUCGAGCAA, the nonsense suppression is at most 0.026. Consider CUCUCGGUAGCCAAGUUGGUUUAAGGCGCAAGACUUUAAUUUAUCACUACGAAAUCUUGAGAUCGGGCGUUCGACUCGCCUCCAGGAGAUUUUUUCCUCGAGCAA, for which the nonsense suppression turned out to be 0.0642. Under CUCUCGGUAGCCAAGUUGGUUUAAGGCGCAAGACUUUAAUUUAUCACUACGAAAUCUUGAGAUCGGGCGUUCGACUCGCCUCCUGGAGAUUUUUUCCUCGAGCAA stands 0.065; under CUCUCGGUAGCCAAGUUGGUUUAAGGCGCAAGACUUUAAUUUAUCACUACGAAAUCUUGAGAUCGGGCGUUCGACUCGCUCCCGGGAAAUUUUUUCCUCGAGCAA, 0.0263. For the variant CUCUCGGUAGCCAAGUUGGUUUAAGGCGCAAGACUUUAAUUUAUCACUACGAAAUCUUGAGAUCGGGCGUUCGACUCCCCCCCUGGAGAUUUUUUCCUCGAGCAA, the nonsense suppression stood at 0.0271. For the variant CUCUCGGUAGCCAAGUUGGUUUAAGGCGCAAGACUUUAAUUUAUCACUACGAAAUCUUGAGAUCGGGCGUUCGACUCGCACCCGGAAGAUUUUUUCCUCGAGCAA, the nonsense suppression is at most 0.026.

In the case of CUCUCGGUAGCCAAGUUGGUUUAAGGCGCAAGACUUUAAUUUAUCACUACGAAAUCUUGAGAUCGGGCGUUCGACCCUCCCCCGGGAGAUUUUUUCCUCGAGCAA, the nonsense suppression came out at 0.0507.

As for CUCUCGGUAGCCAAGUUGGUUUAAGGCGCAAGACUUUAAUUUAUCACUACGAAAUCUUGAGAUCGGGCGUUCGACCCCCCCCCGGGAGAUUUUUUCCUCGAGCAA, the nonsense suppression came to 0.118. Under CUCUCGGUAGCCAAGUUGGUUUAAGGCGCAAGACUUUAAUUUAUCACUACGAAAUCUUGAGAUCGGGCGUUCGACUCGCCACCGGGAGCUUUUUUCCUCGAGCAA stands at most 0.026; under CUCUCGGUAGCCAAGUUGGUUUAAGGCGCAAGACUUUAAUUUAUCACUACGAAAUCUUGAGAUCGGGCGUUCGACUCGACCCCGGGCGAUUUUUUCCUCGAGCAA, at most 0.026. As for CUCUCGGUAGCCAAGUUGGUUUAAGGCGCAAGACUUUAAUUUAUCACUACGAAAUCUUGAGAUCGGGCGUUCGACUCUCCCCCAGGAGAUUUUUUCCUCGAGCAA, the nonsense suppression is 0.0428. The same measure for CUCUCGGUAGCCAAGUUGGUUUAAGGCGCAAGACUUUAAUUUAUCACUACGAAAUCUUGAGAUCGGGCGUUCGACUCGCUCCCGGGUGAUUUUUUCCUCGAGCAA: 0.035. Under CUCUCGGUAGCCAAGUUGGUUUAAGGCGCAAGACUUUAAUUUAUCACUACGAAAUCUUGAGAUCGGGCGUUCGACUUGACCCAGGGAGAUUUUUUCCUCGAGCAA stands at most 0.026. Regarding CUCUCGGUAGCCAAGUUGGUUUAAGGCGCAAGACUUUAAUUUAUCACUACGAAAUCUUGAGAUCGGGCGUUCGACUCGCCACCGUGAGAUUUUUUCCUCGAGCAA, the nonsense suppression was at most 0.026.

With CUCUCGGUAGCCAAGUUGGUUUAAGGCGCAAGACUUUAAUUUAUCACUACGAAAUCUUGAGAUCGGGCGUUCGACUCGUCCCCGGGAGAUUUUUUCCUCGAGCAA, the nonsense suppression turned out to be 0.879. As for CUCUCGGUAGCCAAGUUGGUUUAAGGCGCAAGACUUUAAUUUAUCACUACGAAAUCUUGAGAUCGGGCGUUCGACUCUCCCCCGCGAGAUUUUUUCCUCGAGCAA, the nonsense suppression turned out to be 0.0488. The same measure for CUCUCGGUAGCCAAGUUGGUUUAAGGCGCAAGACUUUAAUUUAUCACUACGAAAUCUUGAGAUCGGGCGUUCGACUCACCGCCGGGAGAUUUUUUCCUCGAGCAA: 0.0732.

CUCUCGGUAGCCAAGUUGGUUUAAGGCGCAAGACUUUAAUUUAUCACUACGAAAUCUUGAGAUCGGGCGUUCGACUCAGCCCCGGGAGAUUUUUUCCUCGAGCAA: the nonsense suppression was 0.0629. For CUCUCGGUAGCCAAGUUGGUUUAAGGCGCAAGACUUUAAUUUAUCACUACGAAAUCUUGAGAUCGGGCGUUCGACGCGGCCCCGGGAAAUUUUUUCCUCGAGCAA, the nonsense suppression was at most 0.026.

On to CUCUCGGUAGCCAAGUUGGUUUAAGGCGCAAGACUUUAAUUUAUCACUACGAAAUCUUGAGAUCGGGCGUUCGACUCGCUCCCAGGAGAUUUUUUCCUCGAGCAA, for which the nonsense suppression was determined as 0.125.

As for CUCUCGGUAGCCAAGUUGGUUUAAGGCGCAAGACUUUAAUUUAUCACUACGAAAUCUUGAGAUCGGGCGUUCGACUUGCCCCAGGGAGAUUUUUUCCUCGAGCAA, the nonsense suppression was at most 0.026.

Take CUCUCGGUAGCCAAGUUGGUUUAAGGCGCAAGACUUUAAUUUAUCACUACGAAAUCUUGAGAUCGGGCGUUCGACUCCCCCCCGGGAGUUUUUUUCCUCGAGCAA: the nonsense suppression was at most 0.026. The same measure for CUCUCGGUAGCCAAGUUGGUUUAAGGCGCAAGACUUUAAUUUAUCACUACGAAAUCUUGAGAUCGGGCGUUCGACUCGACCCCCGGAGAUUUUUUCCUCGAGCAA: at most 0.026.

On to CUCUCGGUAGCCAAGUUGGUUUAAGGCGCAAGACUUUAAUUUAUCACUACGAAAUCUUGAGAUCGGGCGUUCGACUCGCGCCCAGGAGAUUUUUUCCUCGAGCAA, for which the nonsense suppression is at most 0.026. With CUCUCGGUAGCCAAGUUGGUUUAAGGCGCAAGACUUUAAUUUAUCACUACGAAAUCUUGAGAUCGGGCGUUCGACUCCCCCCCGUGAGAUUUUUUCCUCGAGCAA, the nonsense suppression was 0.232.

For CUCUCGGUAGCCAAGUUGGUUUAAGGCGCAAGACUUUAAUUUAUCACUACGAAAUCUUGAGAUCGGGCGUUCGACUCACCCGCGGGAGAUUUUUUCCUCGAGCAA, the nonsense suppression came to 0.0423. Turning to CUCUCGGUAGCCAAGUUGGUUUAAGGCGCAAGACUUUAAUUUAUCACUACGAAAUCUUGAGAUCGGGCGUUCGACUCACCCACGGGAGAUUUUUUCCUCGAGCAA, the nonsense suppression was 0.0338.
